{"data": "Measured values of several laboratories", "target": "Rho-associated protein kinase 2 (ROCK2, Homo sapiens, UniProt O75116)"}
{"SMILES": "O=C1Nc2ccc(Cl)cc2C1=Cc1cc(Cl)c(O)c(Cl)c1", "effect on": "cell-free assay", "concentration": "0.5 µM", "quantity": "remaining signal", "result": "90.6%"}
{"SMILES": "COc1cccc(CNC(=O)c2nc3scc(COCc4ccc(C(=O)O)cc4)c3c(=O)[nH]2)c1", "effect on": "cell-free assay", "method": "competition with immobilised ligand", "concentration": "1 µM", "quantity": "remaining binding", "result": "69.1%"}
{"SMILES": "CNCc1ccc(-c2cc(-c3nc(-c4ccc(S(=O)(=O)C(C)C)cc4)cnc3N)on2)cc1", "effect on": "enzyme activity", "action": "inhibitor", "concentration": "2 µM", "quantity": "inhibition", "result": "13%"}
{"SMILES": "C[C@H](c1ccnc(Nc2nc3ccc(-c4cc(N(C)C)ncn4)cc3[nH]2)c1)N1CCN(C(=O)CC(F)(F)F)CC1", "effect on": "cell-free assay", "method": "competition with immobilised ligand", "concentration": "0.1 µM", "quantity": "remaining binding", "result": "100%"}
{"SMILES": "COc1cc(Cl)c(C(=O)N[C@@H](CN[C@H]2CC[C@@H](N)CC2)Cc2ccc(C#N)cc2)cc1-c1ccc(CN[C@H](C)c2ccc(C)cc2)o1", "effect on": "enzyme activity", "action": "inhibitor", "concentration": "1 µM", "quantity": "remaining activity", "result": "96%"}
{"SMILES": "CCCOc1ccc(OC)c(F)c1C(=O)c1ccc(C(=O)N[C@@H]2CNC[C@H]2NC(=O)c2ccc3[nH]ncc3c2)cc1", "effect on": "enzyme activity", "action": "inhibitor", "concentration": "0.75 µM", "quantity": "remaining activity", "result": "4%"}
{"SMILES": "Cc1c(NC(=O)c2cc(C(N)=O)nc3cc(F)ccc23)c(C(F)(F)F)nn1Cc1ccc(C(C)(C)C)cc1", "effect on": "cell-free assay", "method": "competition with immobilised ligand", "concentration": "1 µM", "quantity": "remaining binding", "result": "100%"}
{"SMILES": "Nc1nc(NC2CCCCC2)sc1C(=O)c1ccccc1", "effect on": "enzyme activity", "action": "inhibitor", "concentration": "10 µM", "quantity": "remaining activity", "result": "97%"}
{"SMILES": "C=CC(=O)Nc1cc(Nc2nccc(Nc3cc(Cl)c(F)cc3C(C)(C)O)n2)c(OC)cc1N1CC[C@@H](N(C)C)C1", "effect on": "enzyme activity", "action": "inhibitor", "concentration": "1 µM", "quantity": "inhibition", "result": "15%"}
{"SMILES": "Fc1cccc(-n2cnc3c(NCc4nc5c(F)c(F)ccc5[nH]4)nc(N4CCOCC4)nc32)c1", "effect on": "binding", "method": "competition with immobilised ligand", "concentration": "10 µM", "quantity": "binding vs control", "result": "54%"}
{"SMILES": "CCS(=O)(=O)c1cc2cc(C[C@@](O)(CC(C)(C)c3ccc(F)cc3C(N)=O)C(F)(F)F)[nH]c2cn1", "effect on": "cell-free assay", "method": "competition with immobilised ligand", "concentration": "1 µM", "quantity": "remaining binding", "result": "76%"}
{"SMILES": "Cn1cncc1C1=CN(c2ncnc3[nH]cnc23)CCS1", "effect on": "enzyme activity", "action": "inhibitor", "method": "radiometric", "concentration": "2 µM", "quantity": "inhibition", "result": "93.3%"}
{"SMILES": "Cn1c(=O)n(-c2ccc(C(C)(C)C#N)cc2)c2c3cc(-c4cnc5ccccc5c4)ccc3ncc21", "effect on": "enzyme activity", "action": "inhibitor", "concentration": "10 µM", "quantity": "remaining activity", "result": "84%"}
{"SMILES": "CS(=O)(=O)Nc1cccc(-c2csc(NC(=O)CSc3nc4nccnc4c(=O)n3CCc3ccccc3)n2)c1", "effect on": "enzyme activity", "action": "inhibitor", "concentration": "10 µM", "quantity": "inhibition", "result": "5%"}
{"SMILES": "CC/C(=N\\NC(=O)C(C)Nc1ccccc1)c1ccc(O)c(C)c1O (stereo not shown)", "effect on": "enzyme activity", "action": "inhibitor", "concentration": "0.1 µM", "quantity": "inhibition", "result": "25.7%"}
{"SMILES": "CC(C)c1ccc(NC(=O)c2cccs2)c(-c2nc3ccccc3[nH]c2=O)c1", "effect on": "enzyme activity", "action": "inhibitor", "concentration": "1 µM", "quantity": "activity vs control", "result": "119%"}
{"SMILES": "O=C(Nc1cnn(-c2csc(C(=O)NC3COC3)c2)c1)Nc1c(F)cccc1Cl", "effect on": "enzyme activity", "action": "inhibitor", "concentration": "5 µM", "quantity": "remaining activity", "result": "107%"}
{"SMILES": "Cn1cnc(Br)c1C1=CN(c2ncnc3[nH]cnc23)CCS1", "effect on": "enzyme activity", "action": "inhibitor", "method": "radiometric", "concentration": "50 nM", "quantity": "inhibition", "result": "18.6%"}
{"SMILES": "O=S(=O)(NCCNC/C=C/c1ccc(Br)cc1)c1cccc2cnccc12", "effect on": "cell-free assay", "concentration": "0.5 µM", "quantity": "remaining signal", "result": "15.4%"}
{"SMILES": "Cc1ccc(-n2nc(C(C)(C)C)cc2NC(=O)Nc2ccc(OCCN3CCOCC3)c3ccccc23)cc1", "effect on": "enzyme activity", "action": "inhibitor", "concentration": "10 µM", "quantity": "inhibition", "result": "-3%"}
{"SMILES": "CCN(CC)c1ccc(C2=NNC(=O)CC2C)cc1[N+](=O)[O-] (stereo not shown)", "effect on": "enzyme activity", "action": "inhibitor", "concentration": "10 µM", "quantity": "remaining activity", "result": "99%"}
{"SMILES": "COc1cc2ncnc(Nc3ccc(Oc4ccccc4)cc3C)c2cc1OC", "effect on": "enzyme activity", "action": "inhibitor", "concentration": "1 µM", "quantity": "inhibition", "result": "1%"}
{"SMILES": "O=C1NC(=O)c2cc(Nc3ccc(F)cc3)c(Nc3ccc(F)cc3)cc21", "effect on": "cell-free assay", "concentration": "0.5 µM", "quantity": "remaining signal", "result": "92.8%"}
{"SMILES": "CC(C)(C)c1nc(-c2cccc(NS(=O)(=O)c3c(F)cccc3F)c2F)c(-c2ccnc(N)n2)s1", "effect on": "enzyme activity", "action": "inhibitor", "method": "radiometric", "concentration": "1 µM", "quantity": "remaining activity", "result": "103%"}
{"SMILES": "CC(=O)C1=C(C)N(c2cccc(C(F)(F)F)c2)C(=O)N[C@@H]1c1ccc(C#N)nc1", "effect on": "cell-free assay", "method": "competition with immobilised ligand", "concentration": "1 µM", "quantity": "remaining binding", "result": "86.1%"}
{"SMILES": "FC(F)c1nc2ccccc2n1-c1nc(N2CCOCC2)nc(N2CCOCC2)n1", "effect on": "enzyme activity", "action": "inhibitor", "concentration": "10 µM", "quantity": "remaining activity", "result": "85%"}
{"SMILES": "CCN(CC)CCNC(=O)c1c(C)[nH]c(/C=C2\\C(=O)Nc3ccc(F)cc32)c1C", "effect on": "cell-free assay", "concentration": "0.5 µM", "quantity": "remaining signal", "result": "72.1%"}
{"SMILES": "Cc1sc(C(=O)NC2COC2)cc1-n1cc(NC(=O)Nc2c(F)cccc2Cl)cn1", "effect on": "enzyme activity", "action": "inhibitor", "concentration": "10 µM", "quantity": "remaining activity", "result": "93.6%"}
{"SMILES": "NS(=O)(=O)c1cc(NC(=O)C2(c3ccccc3Cl)CC2)ccc1Oc1cccc(Cl)c1", "effect on": "cell-free assay", "method": "competition with immobilised ligand", "concentration": "1 µM", "quantity": "remaining binding", "result": "100%"}
{"SMILES": "CNC(=O)c1cc(Oc2ccc(NC(=O)Nc3ccc(Cl)c(C(F)(F)F)c3)cc2)ccn1", "effect on": "enzyme activity", "action": "inhibitor", "concentration": "10 µM", "quantity": "inhibition", "result": "38%"}
{"SMILES": "CN(C(=O)c1ccccc1)c1cc(N(C)c2ccc3c(c2)CCc2ccc(C(=O)NCCN4CCOCC4)cc2C3=O)ccc1F", "effect on": "cell-free assay", "method": "competition with immobilised ligand", "concentration": "1 µM", "quantity": "remaining binding", "result": "100%"}
{"SMILES": "Cc1ccc(Nc2nccc(N(C)c3ccc4c(C)n(C)nc4c3)n2)cc1S(N)(=O)=O", "effect on": "enzyme activity", "action": "inhibitor", "concentration": "10 µM", "quantity": "inhibition", "result": "-27%"}
{"SMILES": "CCOc1cc(-c2nncn2C)ccc1Nc1ncc2cc(C)nc(NCC(C)(C)C)c2n1", "effect on": "enzyme activity", "action": "inhibitor", "method": "FRET", "concentration": "1 µM", "quantity": "inhibition", "result": "< 15%"}
{"SMILES": "COc1cc(Nc2cnc(C#N)c(O[C@H](C)CN(C)C)n2)ncc1-c1cnn(C)c1", "effect on": "enzyme activity", "action": "inhibitor", "method": "radiometric", "concentration": "10 µM", "quantity": "remaining activity", "result": "40%"}
{"SMILES": "CN(c1ncccc1CNc1nc(Nc2ccc3c(c2)CC(=O)N3)ncc1C(F)(F)F)S(C)(=O)=O", "effect on": "enzyme activity", "action": "inhibitor", "concentration": "1 µM", "quantity": "inhibition", "result": "11.3%"}
{"SMILES": "O=C1NC(c2ccccn2)Sc2ccccc21 (stereo not shown)", "effect on": "cell-free assay", "method": "competition with immobilised ligand", "concentration": "1 µM", "quantity": "remaining binding", "result": "67%"}
{"SMILES": "Cc1cc(NC(=O)c2cccc3cc(-c4cccc5[nH]nc(N)c45)ccc23)ccc1F", "effect on": "enzyme activity", "action": "inhibitor", "concentration": "0.1 µM", "quantity": "activity vs control", "result": "98%"}
